Reference: ChEMBL document CHEMBL4004822, “Thienopyrimidinone Based Sirtuin-2 (SIRT2)-Selective Inhibitors Bind in the Ligand Induced Selectivity Pocket” (J Med Chem, 2017)
Calls of active or inactive are those of the source. The calls are words filed in the database; no cut-off is given here.

Experiments:
[1] = molecular target: T1, NAD-dependent protein deacetylase sirtuin-1 (Homo sapiens, UniProt Q96EB6); test: Inhibition of human SIRT1
T1 sequence (Q96EB6 whole entry): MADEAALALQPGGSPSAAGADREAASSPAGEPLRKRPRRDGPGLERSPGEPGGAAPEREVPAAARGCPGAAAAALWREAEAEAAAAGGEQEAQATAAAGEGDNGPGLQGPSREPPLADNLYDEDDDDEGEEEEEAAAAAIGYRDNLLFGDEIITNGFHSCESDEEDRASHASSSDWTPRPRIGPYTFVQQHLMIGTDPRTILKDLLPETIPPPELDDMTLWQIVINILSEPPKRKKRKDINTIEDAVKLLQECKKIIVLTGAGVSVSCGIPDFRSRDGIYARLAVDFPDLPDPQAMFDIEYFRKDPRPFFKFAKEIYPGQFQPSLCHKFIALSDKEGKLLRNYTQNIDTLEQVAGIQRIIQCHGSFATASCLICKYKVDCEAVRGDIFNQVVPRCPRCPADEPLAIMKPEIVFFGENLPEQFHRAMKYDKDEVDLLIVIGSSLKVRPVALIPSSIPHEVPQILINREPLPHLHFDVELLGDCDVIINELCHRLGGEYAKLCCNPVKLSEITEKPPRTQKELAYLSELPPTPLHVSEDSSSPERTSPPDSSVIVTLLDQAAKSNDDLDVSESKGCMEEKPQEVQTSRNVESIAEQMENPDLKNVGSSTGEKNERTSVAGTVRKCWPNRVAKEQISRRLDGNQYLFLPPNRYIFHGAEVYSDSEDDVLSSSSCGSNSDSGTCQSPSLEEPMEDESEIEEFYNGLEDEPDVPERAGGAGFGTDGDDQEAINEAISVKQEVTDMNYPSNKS
Outline: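 Compounds were pre-incubated with human SIRT about 10 min before substrate addition, then developer added. Read ex 360/em 460 nm; activity relative to DMSO; sigmoidal 10-dose IC50, n = 2; suramin positive control.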

[2] = molecular target: T2, NAD-dependent protein deacetylase sirtuin-2 (Homo sapiens) (UniProt Q8IXJ6); test: Inhibition of SIRT2 in human MCF7 cells assessed as increase in alpha-tubulin K40 acetylation level at 10 to 50 uM after 24 hrs in presence of TSA by Western blot analysis; type: cell-based
T2 sequence (whole entry): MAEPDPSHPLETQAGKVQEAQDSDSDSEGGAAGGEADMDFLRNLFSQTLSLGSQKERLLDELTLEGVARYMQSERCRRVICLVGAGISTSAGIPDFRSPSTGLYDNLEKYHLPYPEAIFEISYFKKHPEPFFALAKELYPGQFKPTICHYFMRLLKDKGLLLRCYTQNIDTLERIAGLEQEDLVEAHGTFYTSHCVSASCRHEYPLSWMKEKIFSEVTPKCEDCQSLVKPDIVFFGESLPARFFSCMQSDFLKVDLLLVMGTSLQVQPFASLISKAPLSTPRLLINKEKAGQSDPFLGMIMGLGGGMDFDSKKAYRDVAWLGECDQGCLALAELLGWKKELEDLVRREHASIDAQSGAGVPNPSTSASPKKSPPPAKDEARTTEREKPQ
Outline: (§1)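 MCF-7 cells (ATCC, authenticated) kept in DMEM with 10% FCS, penicillin/streptomycin and 2 mM glutamine at 37 °C under 10% CO2. Treated 24 h with compound at 0, 1, 10, 20, 30 or 50 μM plus 50 nM TSA to block non-sirtuin HDACs. NP40 lysates (20 μg protein, BCA-quantified) run on SDS-PAGE and Western blotted for acetyl-K40 α-tubulin, total α-tubulin and β-actin; ECL detection.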

[3] = molecular target: T2, NAD-dependent protein deacetylase sirtuin-2 (Homo sapiens); test: Inhibition of recombinant human C-terminal His-tagged SIRT2 (50 to 389 end residues) expressed in Escherichia coli at 10 uM using p53 derived (379 to 382 residues) fluorogenic peptide substrate RHKK(Ac)-AMC preincubated for 10 mins followed by substrate addition in presence of NAD+ by fluorescence assay relative to control
Outline: (§2)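 Two-step fluorogenic assay with p53 379–382 RHKK(Ac)-AMC. Compound (from 10 mM DMSO stock) preincubated ~10 min with human SIRT before substrate addition. Developer then releases fluorophore, read at ex 360/em 460 nm.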

[4] = molecular target: T1, NAD-dependent protein deacetylase sirtuin-1; test: Inhibition of recombinant human N-terminal His-tagged SIRT1 (1 to 747 end residues) expressed in Escherichia coli using p53 derived (379 to 382 residues) fluorogenic peptide substrate RHKK(Ac)-AMC preincubated for 10 mins followed by substrate addition in presence of NAD+ by fluorescence assay; outline: as §2
[5] = molecular target: T3, NAD-dependent protein deacetylase sirtuin-2 (Homo sapiens, UniProt Q8IXJ6); test: Inhibition of recombinant human C-terminal His-tagged SIRT2 (50 to 389 end residues) expressed in Escherichia coli using p53 derived (379 to 382 residues) fluorogenic peptide substrate RHKK(Ac)-AMC preincubated for 10 mins followed by substrate addition in presence of NAD+ by fluorescence assay; outline: as §2
T3 sequence (Q8IXJ6 whole entry): T2 sequence (whole entry)

[6] = molecular target: T4, NAD-dependent protein deacetylase sirtuin-3, mitochondrial (Homo sapiens, UniProt Q9NTG7); test: Inhibition of recombinant human N-terminal GST-tagged SIRT3 (101 to 399 residues) expressed in Escherichia coli using p53 derived (379 to 382 residues) fluorogenic peptide substrate RHKK(Ac)-AMC) preincubated for 10 mins followed by substrate addition in presence of NAD+ by fluorescence assay
T4 sequence (Q9NTG7 whole entry): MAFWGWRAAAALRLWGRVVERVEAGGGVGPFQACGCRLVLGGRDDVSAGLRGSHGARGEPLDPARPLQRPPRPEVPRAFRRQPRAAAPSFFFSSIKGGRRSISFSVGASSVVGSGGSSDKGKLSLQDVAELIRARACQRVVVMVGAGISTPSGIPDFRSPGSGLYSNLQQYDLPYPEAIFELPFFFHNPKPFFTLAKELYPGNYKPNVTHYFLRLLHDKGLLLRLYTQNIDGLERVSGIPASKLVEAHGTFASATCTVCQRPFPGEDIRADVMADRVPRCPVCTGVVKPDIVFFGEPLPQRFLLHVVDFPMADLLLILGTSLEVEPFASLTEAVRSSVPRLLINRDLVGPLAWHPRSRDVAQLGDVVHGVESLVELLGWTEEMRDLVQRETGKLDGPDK

[7] = molecular target: T2, NAD-dependent protein deacetylase sirtuin-2 (Homo sapiens); test: Inhibition of SIRT2 in human MCF7 cells assessed as increase in alpha-tubulin K40 acetylation level at 50 uM after 24 hrs in presence of TSA by Western blot analysis; type: cell-based; outline: as §1
[8] = molecular target: T3, NAD-dependent protein deacetylase sirtuin-2; test: Inhibition of recombinant human C-terminal His-tagged SIRT2 (50 to 389 end residues) expressed in Escherichia coli in presence of NAD+ by enzyme coupled SIRT-Glo assay
Homo sapiens [9] = species: Homo sapiens; test: Selectivity ratio of IC50 for recombinant human N-terminal GST-tagged SIRT3 (101 to 399 residues) expressed in Escherichia coli to IC50 for recombinant human C-terminal His-tagged SIRT2 (50 to 389 end residues) expressed in Escherichia coli
[10] = molecular target: T3, NAD-dependent protein deacetylase sirtuin-2; test: Inhibition of recombinant human C-terminal His-tagged SIRT2 (50 to 389 end residues) expressed in Escherichia coli using tubulin-K40 peptide in presence of NAD+
[11] = molecular target: NAD-dependent protein deacylase sirtuin-5, mitochondrial (Homo sapiens, UniProt Q9NXA8); test: Inhibition of recombinant human N-terminal His-tagged SIRT5 (37 to 310 end residues) expressed in Escherichia coli using Ac-K(Succ)-AMC as substrate in presence of NAD+ by fluorescence assay
NAD-dependent protein deacylase sirtuin-5, mitochondrial, sequence (Q9NXA8 whole entry): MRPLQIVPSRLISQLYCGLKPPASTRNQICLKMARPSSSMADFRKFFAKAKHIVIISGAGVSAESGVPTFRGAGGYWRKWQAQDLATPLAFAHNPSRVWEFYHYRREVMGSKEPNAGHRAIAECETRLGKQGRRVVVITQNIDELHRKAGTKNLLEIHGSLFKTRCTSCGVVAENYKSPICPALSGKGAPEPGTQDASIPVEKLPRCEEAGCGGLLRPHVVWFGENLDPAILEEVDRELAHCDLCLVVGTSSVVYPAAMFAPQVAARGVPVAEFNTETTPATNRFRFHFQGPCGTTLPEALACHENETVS

Homo sapiens [12] = species: Homo sapiens; test: Selectivity ratio of IC50 for recombinant human N-terminal His-tagged SIRT1 (1 to 747 end residues) expressed in Escherichia coli to IC50 for recombinant human C-terminal His-tagged SIRT2 (50 to 389 end residues) expressed in Escherichia coli
[13] = molecular target: T2, NAD-dependent protein deacetylase sirtuin-2 (Homo sapiens); test: Inhibition of SIRT2 in human MCF7 cells assessed as increase in alpha-tubulin K40 acetylation level at 20 uM after 24 hrs in presence of TSA by Western blot analysis; type: cell-based; outline: as §1
[14] = molecular target: T2, NAD-dependent protein deacetylase sirtuin-2 (Homo sapiens); test: Inhibition of SIRT2 in human MCF7 cells assessed as increase in alpha-tubulin K40 acetylation level after 24 hrs in presence of TSA by Western blot analysis; type: cell-based; outline: as §1
[15] = molecular target: T1, NAD-dependent protein deacetylase sirtuin-1; test: Inhibition of human SIRT1 (133 to 747 residues) using (Z-Lys(Acetyl)-AMC) as substrate after 4 hrs in presence of NAD+ by fluorescence assay
[16] = molecular target: NAD-dependent protein deacylase sirtuin-6 (Homo sapiens, UniProt Q8N6T7); test: Inhibition of human SIRT6 (13 to 308 residues) using Ac-EALPKK(Myristoyl)TGG-NH2 as substrate after 10 mins in presence of NAD+ by fluorescence assay
NAD-dependent protein deacylase sirtuin-6, sequence (Q8N6T7 whole entry, the tested form may be a part): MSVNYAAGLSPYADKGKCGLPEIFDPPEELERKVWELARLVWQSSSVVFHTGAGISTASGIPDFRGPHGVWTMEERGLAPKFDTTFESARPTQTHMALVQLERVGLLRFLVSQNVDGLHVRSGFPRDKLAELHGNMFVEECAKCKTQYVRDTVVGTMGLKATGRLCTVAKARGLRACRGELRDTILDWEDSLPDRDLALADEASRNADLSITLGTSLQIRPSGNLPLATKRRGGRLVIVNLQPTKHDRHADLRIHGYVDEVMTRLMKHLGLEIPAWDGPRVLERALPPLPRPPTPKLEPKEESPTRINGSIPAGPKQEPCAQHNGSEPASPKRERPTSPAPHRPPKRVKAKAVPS

[17] = molecular target: T2, NAD-dependent protein deacetylase sirtuin-2 (Homo sapiens); test: Inhibition of SIRT2 in human MCF7 cells assessed as increase in alpha-tubulin K40 acetylation level at 1 to 50 uM after 24 hrs in presence of TSA by Western blot analysis; type: cell-based; outline: as §1

inhibition [3] [%]	IC50 [4] [µM]	IC50 [5] [µM]	IC50 [6] [µM]	Ratio IC50 (Homo sapiens [9])	Ratio IC50 (Homo sapiens [12])	Structure (SMILES)	other results
–	–	–	–	–	–	N#C/C(=C\c1ccc(-c2cc(Cl)ccc2Cl)o1)C(=O)Nc1cccc2ncccc12	IC50 [1]: > 50 µM; inhibition [2]: Active
94	13.8	0.73	–	–	–	COc1ccc(Cn2cnc3sc4c(c3c2=O)CCC(NC2CCCC2)C4)c2ccccc12 (configuration not stated)	–
–	> 100	–	> 100	> 100	> 100	COc1ccc2ccccc2c1Cn1cnc2sc3c(c2c1=O)CCC(NCc1cccnc1)C3 (configuration not stated)	inhibition [7]: inactive; IC50 [8]: 0.17 µM; Ki [10]: 0.62 µM; IC50 [11]: > 100 µM; inhibition [13]: Active
96	129	0.58	18	31	222	COc1ccc(Cn2cnc3sc4c(c3c2=O)CCC(NCc2c(C)noc2C)C4)c2ccccc12 (configuration not stated)	inhibition [2]: Active; inhibition [14]: Dose-dependent effect
–	–	–	–	–	–	Cc1cc(C)nc(SCC(=O)Nc2ncc(Cc3cccc4ccccc34)s2)n1	IC50 [15]: > 100 µM; IC50 [16]: > 200 µM
96	119	0.65	–	–	–	COc1ccc(CNC2CCc3c(sc4ncn(Cc5c(OC)ccc6ccccc56)c(=O)c34)C2)cc1 (configuration not stated)	–
97	42.1	0.39	> 100	> 256	108	N#Cc1ccc(CNC2CCc3c(sc4ncn(Cc5cccc6cccnc56)c(=O)c34)C2)cc1 (configuration not stated)	–
22	–	–	–	–	–	O=c1c2c3c(sc2ncn1Cc1ccccc1)CC(NCC1CCCO1)CC3 (configuration not stated)	inhibition [17]: inactive
83	–	3.68	–	–	–	O=c1c2c3c(sc2ncn1Cc1cccc2cccnc12)CC(NCc1ccncc1)CC3 (configuration not stated)	–
